Source: the array DNA melting data of Ke et al. (doi:10.1101/2024.01.08.574731)

Assays:
[1] = folding enthalpy; higher = less favourable; fluorescence melt of hairpins on a sequencing array, two-state fit; details: sodium 0.088 M
Procedure, shortened: (§1)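 Library hairpins on a sequenced MiSeq flow cell carried annealed Cy3 and quencher oligos, and their Cy3 fluorescence was imaged in 50 mM Na-HEPES pH 8.0 with 25 mM NaCl, in 2.5 °C steps up to 60 °C. Signals were normalised to Cy3 before quenching and to control constructs. Melting temperature and folding enthalpy were obtained from bootstrapped two-state fits, combined by inverse-variance weighting across four replicates, and the fitted temperatures were then raised by 9.35 °C to match UV melts.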

[2] = melting temperature; fluorescence melt of hairpins on a sequencing array, two-state fit, raised by 9.35 °C to match UV melts; details: sodium 0.088 M
Procedure, shortened: as §1

Sequence	folding enthalpy [1] [kcal/mol]	Tm [2] [°C]
CGCGCGGAAACGCTTGCG ((((((....)))..)))	-21.5	49.4
CGCGGAAAAACAACAACAACCGCG ((....................))	-29.6	37.3
CGCGGAAAAATCCGCG ((((((....))))))	-38.1	58.9
CGCGGAAAACTCCGCG ((((((....))))))	-38.9	62
CGCGGAAAGCTCCGCG ((((((....))))))	-28.3	68.7
CGCGGAACACTCCGCG ((((((....))))))	-34.8	63.3
CGCGGAACTATCCGCG ((((((....))))))	-31.2	68.7
CGCGGAAGAATCCGCG ((((((....))))))	-32.1	69
CGCGGAAGATTCCGCG ((((((....))))))	-38.7	68.9
CGCGGAAGCATCCGCG ((((((....))))))	-27.5	60.3
CGCGGAAGGCTCCGCG ((((((....))))))	-30.1	68.7
CGCGGAAGGGTCCGCG ((((((....))))))	-29.1	69.3
CGCGGAAGTATCCGCG ((((((....))))))	-37.9	69
CGCGGAATAATCCGCG ((((((....))))))	-34.7	67.7
CGCGGACAACTCCGCG ((((((....))))))	-31.9	64.9
CGCGGACCGCTCCGCG ((((((....))))))	-34.1	63.1
CGCGGACTACTCCGCG ((((((....))))))	-30.9	69
CGCGGAGAGTCCGCG ((((((...))))))	-27	69
CGCGGAGCGGTCCGCG ((((((....))))))	-15.8	50.5
CGCGGGAAAGCCCGCG ((((((....))))))	-37.1	68.1
CGCGTCGGAAACGAGGCG (((.(((....))).)))	-46.5	60.9
CGCTAACGGAAACGTGCG (((..(((....))))))	-28.9	48
CGCTACCGGAAACGGGCG (((..(((....))))))	-22.5	49.4

Sequence	folding enthalpy [1] [kcal/mol]	Tm [2] [°C]
CGCTCACGGAAACGTGCG (((..(((....))))))	-15.6	39.6
CGCTCCGGAAACGGTGCG (((.(((....))).)))	-31.3	60.2
CGCTCGGAAACGAACGCG ((((((....)))..)))	-19.4	44.8
CGCTCGGAAACGATAGCG ((((((....)))..)))	-30.9	46.9
CGCTCGGAAACGATGCG ((((((....))).)))	-35.4	51.8
CGCTCGGAAACGATGGCG ((((((....)))..)))	-31.2	45.7
CGCTGGCGGAAACGCGCG (((..(((....))))))	-19.5	52.5
CGCTGTCGGAAACGAGCG (((..(((....))))))	-25	45.2
CGCTTACGGAAACGTGCG (((..(((....))))))	-24.4	42.7
CGGAACGGAAACGTACCG (((.(((....))).)))	-43.6	49.7
CGGACCGGAAACGGACCG (((.(((....))).)))	-41.5	58.6
CGGACGGAAACGTAACCG ((((((....)))..)))	-28.7	36.1
CGGACGGAAACGTACCG ((((((....))).)))	-24.2	47.5
CGGACGGAAACGTCCCCG ((((((....)))..)))	-7.24	34.7
CGGACGGAAACGTGCCCG ((((((....)))..)))	-14.8	35.9
CGGACGGAAACGTTACCG ((((((....)))..)))	-20.6	36.3
CGGAGCGGAAACGCCCCG (((.(((....))).)))	-30.8	55.8
CGGATCCGGAAACGGCCG (((..(((....))))))	-20.6	38.3
CGGATCGGAAACGAGCCG (((.(((....))).)))	-47.4	65.4
CGGATGCGGAAACGCCCG (((..(((....))))))	-23.4	46.9
CGGCCGCGGAAACGCCCG (((..(((....))))))	-20.9	42.2
CGGCCGGAAACGGAGCCG ((((((....)))..)))	-34.7	54.6
CGGCCGGAAACGGCCCG ((((((....))).)))	-7.26	58.5

Sequence	folding enthalpy [1] [kcal/mol]	Tm [2] [°C]
CGGCCGGAAACGGGCCG ((((((....))).)))	-20	66.9
CGGGACGGAAACGTACCG (((.(((....))).)))	-42.1	62.4
CGGGAGCGGAAACGCCCG (((..(((....))))))	-21.4	53.6
CGGGCGGAAACGCAGCCG ((((((....)))..)))	-19.5	50.2
CGGGCGGAAACGCCGCCG ((((((....)))..)))	-10.2	47.8
CGGGCGGAAACGCTGCCG ((((((....)))..)))	-16.8	45.8
CGGGCGGAAACGCTTCCG ((((((....)))..)))	-17.9	41
CGGGGGAAACCCCG (((((....)))))	-21.8	68.5
CGGGTCGGAAACGACCG (((.(((....))))))	-11.4	61.7
CGGTATCGGAAACGACCG (((..(((....))))))	-27.8	36.3
CGGTCCGGAAACGGCCG (((.(((....))))))	-26.7	57.6
CGGTCGGAAACGAAACCG ((((((....)))..)))	-28.4	43.3
CGGTCGGAAACGAGGCCG ((((((....)))..)))	-23.7	41.5
CGGTCGGAAACGATCCCG ((((((....)))..)))	-17.9	34.9
CGGTCGGAAACGATCCG ((((((....))).)))	-43.2	50.5
CGGTGCGGAAACGCCCCG (((.(((....))).)))	-28.6	53.9
CGTAACCGGAAACGGACG (((..(((....))))))	-15.2	34
CGTAACGGAAACGTAACG (((.(((....))).)))	-29.6	44.8
CGTAACGGAAACGTCACG (((.(((....))).)))	-31.7	41.9
CGTAAGAAATTACG (((((....)))))	-15.7	38.4
CGTACGGAAACGTAAACG ((((((....)))..)))	-17.3	37.2
CGTACGGAAACGTATACG ((((((....)))..)))	-17.6	35.5
CGTACGGAAACGTCCACG ((((((....)))..)))	-12.1	30.2

Sequence	folding enthalpy [1] [kcal/mol]	Tm [2] [°C]
CGTACGGAAACGTGCACG ((((((....)))..)))	-14.5	36.2
CGTAGGCGGAAACGCACG (((..(((....))))))	-15.1	42.1
CGTCAACGGAAACGTACG (((..(((....))))))	-11.4	35.6
CGTCACGGAAACGTTACG (((.(((....))).)))	-31.2	45.3
CGTCCCGGAAACGGAACG (((.(((....))).)))	-26.3	47.5
CGTCCCGGAAACGGTACG (((.(((....))).)))	-29.1	47.2
CGTCCGGAAACGGAGACG ((((((....)))..)))	-21.4	45.3
CGTCCGGAAACGGCACG ((((((....))).)))	-22.5	47.6
CGTCGCGGAAACGCCACG (((.(((....))).)))	-33.1	45.1
CGTCGCGGAAACGCTACG (((.(((....))).)))	-28.9	49.3
CGTCTCGGAAACGAAACG (((.(((....))).)))	-32.4	38.5
CGTCTGCGGAAACGCACG (((..(((....))))))	-12.2	38.7
CGTGAGAAATCACG (((((....)))))	-25.8	50.8
CGTGAGCGGAAACGCACG (((..(((....))))))	-22.2	45.9
CGTGCCGGAAACGGAACG (((.(((....))).)))	-37.7	55.9
CGTGCCGGAAACGGTACG (((.(((....))).)))	-32.4	60.3
CGTGCGGAAACGCATACG ((((((....)))..)))	-15.4	44.9
CGTGCGGAAACGCCAACG ((((((....)))..)))	-19.2	39.4
CGTGCGGAAACGCCGACG ((((((....)))..)))	-15.6	44.5
CGTGCGGAAACGCGTACG ((((((....)))..)))	-26.1	48.6
CGTGCGGAAACGCTCACG ((((((....)))..)))	-18.3	39.9
CGTGCGGAAACGCTGACG ((((((....)))..)))	-21.2	42.5
CGTGGCCGGAAACGGACG (((..(((....))))))	-10.8	44.2
